From ChEMBL document CHEMBL3774372, “Design, physico-chemical properties and biological evaluation of some new N-[(phenoxy)alkyl]- and N-{2-[2-(phenoxy)ethoxy]ethyl}aminoalkanols as anticonvulsant agents” (Bioorg Med Chem, 2016)
Active and inactive are the calls of the source.

Columns and labels:
Mus musculus [1] = assay: Neurotoxicity in mouse at 10 mg/kg, ip after 0.5 hrs by rotarod test; type: toxicity, organism-based; conditions: in vivo
Outline: (§1)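 Mice were dosed ip with compound suspended in 0.5% methylcellulose. Rotarod: a 1 in. knurled rod turning at 6 rpm. Neurotoxicity was scored as failure to stay on the rod for at least 1 min in each of three trials. Results are given as the number of animals affected out of the number tested.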

Mus musculus [2] = assay: Neurotoxicity in mouse at 100 mg/kg, ip after 4 hrs by rotarod test; type: toxicity, organism-based; conditions: in vivo; outline: as §1
Mus musculus [3] = assay: Anticonvulsant activity in mouse assessed as protection against maximal electric shock-induced seizures at 10 mg/kg, ip measured after 0.5 hrs; type: functional, organism-based
Outline: (§2)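 Mice dosed ip with suspension in 0.5% methylcellulose; maximal electroshock applied at the listed time after dosing. Protection = abolition of hindlimb tonic extension component of seizure; reported as animals protected/animals tested.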

Mus musculus [4] = assay: Anticonvulsant activity in mouse assessed as protection against maximal electric shock-induced seizures at 30 mg/kg, ip measured after 0.5 hrs; type: functional, organism-based; outline: as §2
Mus musculus [5] = assay: Anticonvulsant activity in mouse assessed as protection against maximal electric shock-induced seizures at 10 mg/kg, ip measured after 4 hrs; type: functional, organism-based; outline: as §2
Mus musculus [6] = assay: Neurotoxicity in mouse at 10 mg/kg, ip after 4 hrs by rotarod test; type: toxicity, organism-based; conditions: in vivo
Mus musculus [7] = assay: Anticonvulsant activity in mouse assessed as protection against maximal electric shock-induced seizures at 100 mg/kg, ip measured after 4 hrs; type: functional, organism-based; outline: as §2
Vibrio harveyi [8] = assay: Antimutagenic activity against Vibrio harveyi BB7M assessed as inhibition of NQNO-induced mutagenicity after 48 hrs; type: functional
Outline: (§3)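 V. harveyi cultures grown exponentially to A600 0.1 at 30 °C, exposed to test compound for 15 min, then to NQNO, and grown on to A600 0.3–0.4. 5 × 10⁶ cells plated on BOSS agar with neomycin (100, final). Neomycin-resistant colonies counted after 48 h at 30 °C. Result given as % inhibition of NQNO mutagenicity; three independent repeats.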

Vibrio harveyi [9] = assay: Antimutagenic activity against Vibrio harveyi BB7XM assessed as inhibition of NQNO-induced mutagenicity after 48 hrs; type: functional; outline: as §3
Mus musculus [10] = assay: Neurotoxicity in mouse at 30 mg/kg, ip after 0.5 hrs by rotarod test; type: toxicity, organism-based; conditions: in vivo; outline: as §1
Mus musculus [11] = assay: Anticonvulsant activity in mouse assessed as protection against subcutaneous pentylenetetrazol-induced seizures at 30 mg/kg, ip measured after 4 hrs; type: functional, organism-based
Outline: (§4)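 Mice dosed ip as 0.5% methylcellulose suspension; pentylenetetrazole 85 mg/kg in 0.9% NaCl injected subcutaneously into posterior midline, animals watched at least 30 min. Protection = no threshold seizure (single clonic spasm episode lasting ≥5 s); scored protected/tested.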

Mus musculus [12] = assay: Neurotoxicity in mouse at 30 mg/kg, ip after 4 hrs by rotarod test; type: toxicity, organism-based; conditions: in vivo; outline: as §1
Vibrio harveyi [13] = assay: Mutagenicity in Vibrio harveyi BB7XM assessed as number of colonies after 48 hrs (reference value: 14 no_unit); type: ADME, organism-based; conditions: in vivo
Outline: (§5)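 Vibrio harveyi mutagenicity test: test compound was added to exponentially growing cultures (A600 = 0.1, 30 °C) and grown to OD600 0.3–0.4. Then 5 × 10^6 cells were plated on BOSS agar with neomycin (final 100 µg/mL) and incubated 48 h at 30 °C. Neomycin-resistant colonies were counted. Triplicate; controls were water, DMSO and NQNO 40 ng/mL.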

Vibrio harveyi [14] = assay: Mutagenicity in Vibrio harveyi BB7 assessed as number of colonies after 48 hrs (reference value: 13 to 14 no_unit); type: ADME, organism-based; conditions: in vivo; outline: as §5
Vibrio harveyi [15] = assay: Mutagenicity in Vibrio harveyi BB7X assessed as number of colonies after 48 hrs (reference value: 15 to 16 no_unit); type: ADME, organism-based; conditions: in vivo; outline: as §5
Vibrio harveyi [16] = assay: Mutagenicity in Vibrio harveyi BB7M assessed as number of colonies after 48 hrs (reference value: 13 to 14 no_unit); type: ADME, organism-based; conditions: in vivo; outline: as §5
Vibrio harveyi [17] = assay: Antimutagenic activity against Vibrio harveyi BB7X assessed as inhibition of NQNO-induced mutagenicity after 48 hrs; type: functional; outline: as §3
Mus musculus [18] = assay: Anticonvulsant activity in mouse assessed as protection against maximal electric shock-induced seizures at 30 mg/kg, ip measured after 4 hrs; type: functional, organism-based; outline: as §2
Mus musculus [19] = assay: Neurotoxicity in mouse at 3 mg/kg, ip after 4 hrs by rotarod test; type: toxicity, organism-based; conditions: in vivo
Mus musculus [20] = assay: Neurotoxicity in mouse at 300 mg/kg, ip after 0.5 hrs by rotarod test; type: toxicity, organism-based; conditions: in vivo; outline: as §1
Mus musculus [21] = assay: Anticonvulsant activity in mouse assessed as protection against maximal electric shock-induced seizures at 3 mg/kg, ip measured after 4 hrs; type: functional, organism-based; outline: as §2
Vibrio harveyi [22] = assay: Antimutagenic activity against Vibrio harveyi BB7 assessed as inhibition of NQNO-induced mutagenicity after 48 hrs; type: functional; outline: as §3
Mus musculus [23] = assay: Neurotoxicity in mouse at 3 mg/kg, ip after 0.5 hrs by rotarod test; type: toxicity, organism-based; conditions: in vivo; outline: as §1
Mus musculus [24] = assay: Anticonvulsant activity in mouse assessed as protection against subcutaneous pentylenetetrazol-induced seizures at 30 mg/kg, ip measured after 0.5 hrs; type: functional, organism-based; outline: as §4
Mus musculus [25] = assay: Anticonvulsant activity in mouse assessed as protection against maximal electric shock-induced seizures at 3 mg/kg, ip measured after 0.5 hrs; type: functional, organism-based; outline: as §2

**Q.** How did the Activity (Mus musculus [1]) turn out when `CC[C@H](CO)NCCOCCOc1c(C)cccc1C` was run?
**A.** Non-toxic

**Q.** What about the Activity (Mus musculus [2]) of the same molecule?
**A.** Non-toxic

**Q.** And the Activity (Mus musculus [3])?
**A.** inactive

**Q.** What about the Activity (Mus musculus [4]) of the same molecule?
**A.** Active

**Q.** What about the Activity (Mus musculus [5]) of the same molecule?
**A.** inactive

**Q.** What about the Activity (Mus musculus [6]) of the same molecule?
**A.** Non-toxic

**Q.** And the Activity (Mus musculus [7])?
**A.** inactive

**Q.** What about the “inhibition (INH)” value (Vibrio harveyi [8]) of the same molecule?
**A.** 55%

**Q.** What about the “inhibition (INH)” value (Vibrio harveyi [9]) of the same molecule?
**A.** 30%

**Q.** What about the Activity (Mus musculus [10]) of the same molecule?
**A.** Non-toxic

**Q.** What about the Activity (Mus musculus [11]) of the same molecule?
**A.** inactive

**Q.** And the Activity (Mus musculus [12])?
**A.** Non-toxic

**Q.** What about the Activity (Vibrio harveyi [13]) of the same molecule?
**A.** 27

**Q.** And the Activity (Vibrio harveyi [14])?
**A.** 20

**Q.** What about the Activity (Vibrio harveyi [15]) of the same molecule?
**A.** 26

**Q.** And the Activity (Vibrio harveyi [16])?
**A.** 20

**Q.** What about the “inhibition (INH)” value (Vibrio harveyi [17]) of the same molecule?
**A.** 56%

**Q.** And the Activity (Mus musculus [18])?
**A.** inactive

**Q.** What about the Activity (Mus musculus [19]) of the same molecule?
**A.** Non-toxic

**Q.** And the Activity (Mus musculus [20])?
**A.** Toxic

**Q.** And the Activity (Mus musculus [21])?
**A.** inactive

**Q.** And the “inhibition (INH)” value (Vibrio harveyi [22])?
**A.** 81%

**Q.** And the Activity (Mus musculus [23])?
**A.** Non-toxic

**Q.** What about the Activity (Mus musculus [24]) of the same molecule?
**A.** inactive

**Q.** And the Activity (Mus musculus [25])?
**A.** inactive
